“Also recorded” adds a separate entry of the source. Where only a bound is given, the exact number is not on record here.

The values that follow come from PMC5518789 (Journal of bone and mineral research : the official journal …, 2017).

One test deals with PTHrP(1-15)-mAb. The experiment in a line: Dot blot with PTHrP. It is filed as binding. As to conditions: nitrocellulose, 100, 10 and 1 ng, chemiluminescence. The method, boiled down: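 The test peptide, PTHrP(1-141), PTHrP(1-37), PTH(1-34) and IL-8 were each spotted at 100, 10 and 1 ng onto nitrocellulose under nondenaturing conditions. Blots were probed with an N-terminal PTHrP(1-15) monoclonal antibody and developed by chemiluminescence.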

In test [1] the test system is PTHrP(12-48) polyclonal Ab. The experiment in a line: Dot blot with PTHrP. It is filed as binding, chicken. As to conditions: nitrocellulose, nondenaturing, 100, 10 and 1 ng, chemiluminescence. The method, boiled down:
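The peptide panel (test peptide, PTHrP(1-141), PTHrP(1-37), PTH(1-34), IL-8) was spotted at 100, 10 and 1 ng on nitrocellulose without denaturation. The probe was a chicken polyclonal IgY raised against the KLH-conjugated test peptide, depleted of PTHrP(1-37) by negative selection and affinity-purified on a test-peptide column. Detection was by chemiluminescence.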

Test [2] has as its system PTHR1 (PTHR1-expressing SaOS2 cells). The experiment in a line: Competitive cAMP ELISA in SaOS2 cells. It is filed as cell-based, human. As to conditions: PTH(1-34) 1 and 10 nM, 10 min, IBMX pretreatment, representative of three independent experiments. The method, boiled down: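 SaOS2 cells were grown in RPMI 1640 with 10% FBS and antibiotics at 37°C and 5% CO₂, with medium changed every 3 days. Confluent cultures were serum-starved for 6 h, pretreated with IBMX for 15 min, then exposed to ligand for 10 min. Cells were lysed, and cAMP was quantified by a competitive ELISA kit following the manufacturer's protocol.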

For test [3] the test system is unchanged. To be noted: cited from earlier work.
The test system of test [4] is human OCLs and their precursors (PBMCs). The experiment in a line: Internalization assay in human osteoclasts and precursors. It is filed as cell-based. The method, boiled down:
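Thawed human PBMCs were seeded at 500,000 cells/well on chamber slides in alpha-MEM + 10% FBS with mCSF (25 ng/mL) ± RANKL (50 ng/mL) at 37°C, 5% CO₂. On day 7, test peptide (100 nM) was added with serum for 15, 30, 60 or 90 min. Cells were fixed in 4% paraformaldehyde (4°C, 15 min), permeabilised with 0.02% Triton X-100 and blocked with BlokHen 1:10. They were stained with chicken anti-test-peptide antibody plus DAPI, with a no-primary control, and imaged by fluorescence or confocal microscopy.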

The test system of test [5] is other resident bone and bone marrow cells. The experiment in a line: Uptake in other resident bone and bone marrow cells. It is filed as cell-based. As to conditions: in vitro or in vivo; data not shown.
Test [6] concerns human OCL precursors and differentiated OCLs (PBMCs). Nature of the test: Cleaved caspase 3. It is filed as cell-based. To be noted: for total cells positive for cleaved caspase-3, controls day 0: OCL precursors, vehicle or mCSF without or with RANKL on day 0, 24 h. The method, boiled down:
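Frozen human PBMCs were thawed at 37°C and seeded at 500,000 cells/well on chamber slides in alpha-MEM + 10% FBS with mCSF (25 ng/mL) ± RANKL (50 ng/mL) at 37°C, 5% CO₂. Cells were treated 24 h with test peptide (50 nM) or TNFα (200 ng/mL) on day 0 or day 7. They were then fixed, permeabilised and stained with anti-cleaved caspase 3 (Asp175) at 1:400 plus a 1 h secondary, with DAPI nuclei. Positive cells were counted by fluorescence or confocal microscopy.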

The subject of test [7] is mesenchymal lineage cells. The experiment in a line: Effect on mesenchymal lineage cells. It is filed as cell-based. As to conditions: in vitro or in vivo; data not shown.
The test system of test [8] is PTHR1 (SaOS2 or any other PTHR1-expressing cell). The experiment in a line: PTHR1 antagonism of PTHrP. It is filed as cell-based, human. As to conditions: data not shown.
In the next test the test system is PTHrP(12-48) Ab. Nature of the test: Western blot with PTHrP. It is filed as binding, chicken. To be noted: SDS-PAGE (12%) immunoblot; PTHrP(12-48) 1 mM, 100 µM, 10 µM; two independent series of experiments. In a few lines:
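Peptides and IL-8 were run on 12% SDS-PAGE and transferred to nitrocellulose. Blots were blocked for 30 min in BlokHen (1:10 in water), then washed in PBS with 0.05% Tween-20. They were probed with chicken polyclonal IgY (raised against KLH-conjugated PTHrP(12-48) and PEG-precipitated from egg yolk) or a PTHrP(1-15) monoclonal, then a secondary antibody. Detection was by chemiluminescence. Blots were stripped for 30 min at RT and reprobed for IL-8.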

Another test has as its system cells (PTHR1-dependent). As to conditions: cited from earlier work.
For test [9], the system named is human OCL precursors / OCLs (PBMCs). Nature of the test: Osteoclastogenesis, TRAP+ MNC count. It is filed as cell-based. As to conditions: RANKL 50 ng/mL + mCSF 25 ng/mL versus mCSF; day 10; Fig. 3A, p < 0.001.

With “IL-8: interleukin 8, control in dot blots”, the “recognition by PTHrP(1-15) mAb” value with PTHrP(1-15)-mAb was “not recognized by either PTHrP Ab”. Besides, in test [1], the “recognition by PTHrP(12-48) Ab” value was “not recognized by either PTHrP Ab”.

In the case of “PTH(1-34): activates cAMP production via PTHR1, used as a positive control (SVSEIQLMHNLGKHLNSMERVEWLRKKLQDVHNF; Parathyroid hormone; UniProt P01270 32-65, looked up, fragment)”, in test [2], the “cAMP production (positive control)” value is reported as “stimulated cAMP production; also recorded: stimulated the expected increase in cAMP”. The “activation of cAMP production via PTHR1 (literature)” value in test [3] (50 nM) is given as “activates cAMP production via PTHR1”.

For the molecule “PTHrP(1-36): PTHR1 ligand to which SaOS2 cells respond [reference compound]”, the “SaOS2 response / activation of Gαs” value in [3] (SaOS2 cells, 36 (response), 42 (Gαs)) is recorded as “trigger the activation of Gαs”. In addition, the “internalization into day 7 cells” value in test [4] (PTHrP(1-36), similar treatment (Supplemental Fig. 2)) was “no internalization”.

Regarding “PTHrP(1-37): N-terminal peptide used in dot blots and ELISA”, the “recognition by PTHrP(1-15) mAb” value in the test on PTHrP(1-15)-mAb is “recognized an antigen present in full-length PTHrP(1-141) as well as PTHrP(1-37)”.

Take “PTHrP(1-141): full-length recombinant PTHrP, gift of Dr. T.J. Martin”: the “recognition by PTHrP(1-15) mAb” value with PTHrP(1-15)-mAb is on record as “recognized an antigen present in full-length PTHrP(1-141)”. The “recognition by PTHrP(12-48) Ab” value in test [1] was “but not PTHrP(1-141)”.

Take “PTHrP(12-48): unique peptide fragment of parathyroid hormone-related protein (PTHrP); New England Peptides Inc. (GKSIQDLRRRFFLHHLIAEIHTAEIRATSEVSPNSKP; Parathyroid hormone-related protein; UniProt P12272 48-84, looked up, fragment)”: the “uptake in other resident bone and bone marrow cells” value in test [5] was “unable to show an effect of PTHrP(12-48) on mesenchymal lineage cells or observe any apparent uptake in other resident bone and bone marrow cells”. The “cleaved caspase 3-positive cells, day 7” value in [6] (50 nM, 24 h, cells cultured for 7 days, Fig. 4C, D, p < 0.05) is listed as “significantly increased the number of cleaved caspase 3-positive cells”. For the same molecule, the “cleaved caspase 3 increase compared with TNFα” value in [6] (PTHrP(12-48) 50 nM versus TNFα 200 ng/ml, 24 h) was “comparable to the effects observed following treatment with TNFα”. Moreover, the “recognition by PTHrP(1-15) mAb” value with PTHrP(1-15)-mAb is “but not PTHrP(12-48)”. The “effect on mesenchymal lineage cells” value in test [7] was “unable to show an effect of PTHrP(12-48) on mesenchymal lineage cells”. Further, the “time to internalization into primary human OCLs and their precursors” value in test [4] (100 nM, day 7 cells, immunofluorescence) is at most 60 min. The “internalization into OCLs” value in test [4] (100 nM, in presence of serum, day 7 cells, mCSF (25 ng/mL)+RANKL (50 ng/mL), 15, 30, 60 and 90 min, immunofluorescence, three independent experiments) is “observed in OCLs 60 min after the addition”. Also, the “internalization into mononuclear cells (precursors)” value in test [4] (100 nM, mCSF alone, Fig. 2H panel iv, immunofluorescence) is on record as “observed in mononuclear cells cultured in the presence of mCSF alone”. In addition, in [8] (SaOS2 or any other PTHR1-expressing cell), the “antagonist or partial antagonist action at PTHR1” value was “unable to show any significant antagonist or partial antagonist actions”. The “antagonism of PTHrP(1-36) agonist activity at PTHR1” value in test [8] was “nor does PTHrP(12-48) antagonize agonist activity of PTHrP(1-36) at the PTHR1”. In addition, the “recognition by PTHrP(12-48) Ab” value in the test with PTHrP(12-48) Ab is “specifically recognized the 4-kDa PTHrP(12-48); also recorded: specifically recognized by PTHrP(12-48) Ab”.

For “PTHrP(67-93): PTHrP fragment shown to translocate into cells (YLTQETNKVETYKEQPLKTPGKKKKGK; Parathyroid hormone-related protein; UniProt P12272 103-129, looked up, fragment)”, the translocation into cells entry in the test on cells (PTHR1-dependent) was “translocate into cells in a PTHR1-dependent fashion”.

In the case of “PTHrP(94-108): PTHrP fragment shown to translocate into cells (PGKRKEQEKKKRRTR; Parathyroid hormone-related protein; UniProt P12272 130-144, looked up, fragment)”, the translocation into cells result in the test on cells (PTHR1-dependent) is “translocate into cells in a PTHR1-dependent fashion”.

B1: mCSF: culture factor for osteoclast precursors, R&D Systems (protein, UniProt P07141 33-552, looked up)
Macrophage colony-stimulating …: KEVSEHCSHMIGNGHLKVLQQLIDSQMETSCQIAFEFVDQEQLDDPVCYLKKAFFLVQDIIDETMRFKDNTPNANATERLQELSNNLNSCFTKDYEEQNKACVRTFHETPLQLLEKIKNFFNETKNLLEKDWNIFTKNCNNSFAKCSSRDVVTKPDCNCLYPKATPSSDPASASPHQPPAPSMAPLAGLAWDDSQRTEGSSLLPSELPLRIEDPGSAKQRPPRSTCQTLESTEQPNHGDRLTEDSQPHPSAGGPVPGVEDILESSLGTNWVLEEASGEASEGFLTQEAKFSPSTPVGGSIQAETDRPRALSASPFPKSTEDQKPVDITDRPLTEVNPMRPIGQTQNNTPEKTDGTSTLREDHQEPGSPHIATPNPQRVSNSATPVAQLLLPKSHSWGIVLPLGELEGKRSTRDRRSPAELEGGSASEGAARPVARFNSIPLTDTGHVEQHEGSSDPQIPESVFHLLVPGIILVLLTVGGLLFYKWKWRSHRDPQTLDSSVGRPEDSSLTQDEDRQVELPV
Take B1: the “total cells positive for cleaved caspase-3, controls day 0” value in test [6] is “less than 25%”.

B2: RANKL: receptor activator of NF-κB ligand, R&D Systems (protein, UniProt O14788 140-317, looked up)
Tumor necrosis factor ligand …: IRAEKAMVDGSWLDLAKRSKLEAQPFAHLTINATDIPSGSHKVSLSSWYHDRGWAKISNMTFSNGKLIVNQDGFYYLYANICFRHHETSGDLATEYLQLMVYVTKTSIKIPSSHTLMKGGSTKYWSGNSEFHFYSINVGGFFKLRSGEEISIEVSNPSLLDPDQDATYFGAFKVRDID
For B2, the “total cells positive for cleaved caspase-3, controls day 0” value in test [6] is on record as “less than 25%”. In addition, the “number of TRAP+ MNCs, effect of RANKL” value in test [9] is “significantly increased the number of TRAP+ MNCs”.
